Screening results from PubChem BioAssay.
Sampled rows, rich in hits. Any-hit rate of the full collection: about 2.2%.
E-sel TNF inh: E-selectin induction blockers in HUVEC – imaging, immunofluorescence, high content, primary screen. 0.71% of 120,000 active. AID 1246, 2008. HUVEC TNFa-induced E-selectin immunofluorescence. inhibition, % at 2 µM;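 active means inhibition above the batch mean plus 3 SD, and confirmed as a hit on visual image review, cut at about 43% in these data; inconclusive means passes the inhibition cutoff but fails visual image review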;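 further: 0% = TNF-stimulated DMSO wells and 100% = unstimulated control wells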
F-actin modifier: modifiers of F-actin cytoskeleton organization, primary screen, imaging, HUVEC, phalloidin staining, high-content imaging. 0.18% of 91,000 active. AID 836, 2007. inhibition, % at 2 µM. HUVEC TNFa F-actin phalloidin imaging;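 active means inhibition above the batch mean plus 3 SD and confirmed as a hit by visual image inspection, cut at about 30% in these data, passing the limit was not always enough; inconclusive means above the inhibition threshold but rejected on visual inspection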
HIV Rev-RRE inh: HIV-1 Rev-RRE binding inhibitors, primary screen, biochemical, FRET, protein-RNA interaction. 0.79% of 97,000 active. inhibition, % at 8 µM. P05866. Rev peptide-RRE RNA binding;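 active means inhibition above the screen-wide mean plus 3 SD, cut at about 35% in these data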;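 further: 0% = median DMSO wells and 100% = median Neomycin B control wells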
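Material: labelled RRE RNA duplex and labelled Rev peptide / Buffer or medium: HEPES pH 7.5 salt buffer with EDTA / Compound dosing: single point, 8 µM final nominal compound concentration / Benchmarks: DMSO low control, neomycin B high control / Timing: 5 min preincubation and 15 min binding, 25 °C / Technique: FRET fluorescence readout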
PLK1 PBD inh: Plk1 polo box domain binding inhibitors, primary screen, biochemical, fluorescence polarization. 0.13% of 97,000 active. Plk1 PBD phosphopeptide binding. inhibition, %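 (tested at about 20 µM)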; in the data active means inhibition above about 34%, passing the limit was not always enough
FAK blocker: FAK kinase inhibitors, primary screen, biochemical; biochemical FAK kinase activity assay; inhibition, %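 (tested at 7 µM)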; 0.84% of 97,000 active; in the data active means inhibition above about 19%;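 further: 0% = DMSO and 100% = reference compound high control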
PLK1 inh: human PLK1 kinase inhibitors, primary screen, biochemical, TR-FRET | recombinant PLK1 kinase, TR-FRET peptide phosphorylation | Serine/threonine-protein kinase PLK1 (Homo sapiens), P53350 | 0.53% of 97,000 active | inhibition, % at 10 µM;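 active means inhibition of 50% or more in the single-concentration screen; inactive means inhibition below 50%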;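 further: 0% = DMSO max control and 100% = H-89 dihydrochloride min control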
PLK1 confirm: PLK1 kinase activity inhibitors, confirmation, biochemical, TR-FRET, duplicate runs; AID 744, 2007; recombinant PLK1 kinase, TR-FRET peptide phosphorylation; shares compounds with PLK1 inh; inhibition, % at 10 µM; 20% of 210 active;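 active means inhibition at or above 50% in each of two repeat confirmation tests; inconclusive means one repeat below 50% inhibition, the other above; inactive means both repeats at or below 50% inhibition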;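 further: 0% = DMSO max control and 100% = H-89 kinase-blocked min control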
TR-FRET interf: compound interference with Plk1 assay readout, artefact control for Plk1 kinase inhibitor project, biochemical, TR-FRET, compound added post-reaction | shares compounds with PLK1 inh | inhibition (interference), % at 10 µM | 210 tested, under 10 active;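 active means both duplicate runs show 50% or greater inhibition; inconclusive means only one duplicate run shows over 50% inhibition; inactive means both runs show under 50% inhibition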;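 further: 0% = DMSO max control and 100% = H-89 min control inhibited reaction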
* marks the source's active call; other numbers are inactive results.

Results for Cc1ccc2nc(NC(=O)/C=C/c3ccc4c(c3)OCO4)sc2c1 ?
E-sel TNF inh: -19

What do the screens show for `CC(C)OC(=O)C1C2C=CC3(CN(C(C)c4ccc(Br)cc4)C(=O)C13)O2` (stereo unspecified)?
HIV Rev-RRE inh: 2; PLK1 PBD inh: -11; FAK blocker: -5; PLK1 inh: 74*; PLK1 confirm: -12; TR-FRET interf: -46

Results for CCOC(=O)C1=C(c2cccc(F)c2)NC(=S)NC1C (stereo unspecified) ?
E-sel TNF inh: -10; F-actin modifier: 16; HIV Rev-RRE inh: 1; PLK1 PBD inh: -32; FAK blocker: -1; PLK1 inh: -7

What do the screens show for `Cc1ccccc1-c1nc(CS(=O)CC(=O)NCc2ccccc2)c(C)o1` (stereo unspecified)?
HIV Rev-RRE inh: 7; PLK1 PBD inh: -6; FAK blocker: -1; PLK1 inh: 79*; PLK1 confirm: -17; TR-FRET interf: -54

How did COCCNC(=O)CS(=O)Cc1nc(-c2ccc(OC)cc2)oc1C (stereo unspecified) do in these assays?
HIV Rev-RRE inh: 5; PLK1 PBD inh: -6; FAK blocker: 1; PLK1 inh: 71*; PLK1 confirm: -3; TR-FRET interf: -53

How did CCn1c(SCc2ccc(C(=O)OC)o2)nnc1-c1c[nH]c2ccccc12 do in these assays?
HIV Rev-RRE inh: -2; PLK1 PBD inh: 23; FAK blocker: 0; PLK1 inh: 73*; PLK1 confirm: -8; TR-FRET interf: -59

How did O=C(NCc1ccc2c(c1)OCO2)Oc1ccccc1 do in these assays?
HIV Rev-RRE inh: 3; PLK1 PBD inh: 18; FAK blocker: -7; PLK1 inh: 83*; PLK1 confirm: -1; TR-FRET interf: -53

How did COCCNC(=S)N1CCc2cc(OC)c(OC)cc2C1COc1ccc(C(C)C)cc1 (stereo unspecified) do in these assays?
E-sel TNF inh: -5

How did CSCCC(N=C(NS(=O)(=O)c1ccc(Br)cc1)c1ccccc1)C(=O)O (stereo unspecified) do in these assays?
E-sel TNF inh: -34

What do the screens show for `COc1cc(CN2CCN(c3cc(C)ccc3C)CC2)cc([N+](=O)[O-])c1O`?
E-sel TNF inh: 0; F-actin modifier: -10; HIV Rev-RRE inh: 1; PLK1 PBD inh: -25; FAK blocker: -2; PLK1 inh: -4

Results for CCOc1ccccc1C(=O)Nc1ccccc1O ?
E-sel TNF inh: -46; F-actin modifier: 20; HIV Rev-RRE inh: 0; PLK1 PBD inh: -7; FAK blocker: 5; PLK1 inh: -8

Results for c1coc(-c2nc3c4c5c(sc4ncn3n2)CCCC5)c1 ?
E-sel TNF inh: 2; F-actin modifier: 0; HIV Rev-RRE inh: 3; PLK1 PBD inh: 4; FAK blocker: 1; PLK1 inh: -6

What do the screens show for `COc1cccc(-c2nc(CS(=O)CC(=O)NCc3ccc4c(c3)OCO4)c(C)o2)c1` (stereo unspecified)?
HIV Rev-RRE inh: -1; PLK1 PBD inh: -48; FAK blocker: -3; PLK1 inh: 75*; PLK1 confirm: -5; TR-FRET interf: -57

What do the screens show for `CCOC(=O)N1CCN(c2c(N3CCc4ccccc43)c(=O)c2=O)CC1`?
HIV Rev-RRE inh: 4; PLK1 PBD inh: -29; FAK blocker: 1; PLK1 inh: 77*; PLK1 confirm: -1; TR-FRET interf: -51

How did CCn1c(SC)nnc1-c1c[nH]c2ccccc12 do in these assays?
HIV Rev-RRE inh: 0; PLK1 PBD inh: -4; FAK blocker: -4; PLK1 inh: 77*; PLK1 confirm: -6; TR-FRET interf: -52

Results for O=C(CSc1nnc(Nc2ccccc2)s1)NN1C(=O)NC2(CCCCC2)C1=O ?
E-sel TNF inh: -24

Results for COc1ccc(N2CCN(C(=O)c3ccc(NS(=O)(=O)c4ccccc4)cc3)CC2)cc1 ?
E-sel TNF inh: -36; F-actin modifier: 4; HIV Rev-RRE inh: -1; PLK1 PBD inh: 19; FAK blocker: 5; PLK1 inh: -10

How did Cn1c(SCc2cccnc2)nnc1-c1c[nH]c2ccccc12 do in these assays?
HIV Rev-RRE inh: 4; PLK1 PBD inh: 6; FAK blocker: -2; PLK1 inh: 74*; PLK1 confirm: -6; TR-FRET interf: -47

Results for N#Cc1c(-c2ccc3c(c2)OCO3)csc1N ?
E-sel TNF inh: 1; F-actin modifier: -2; HIV Rev-RRE inh: 5; PLK1 PBD inh: 8; FAK blocker: 2; PLK1 inh: 72*; PLK1 confirm: 66*; TR-FRET interf: -54

Results for O=C(CSCc1ccc(F)cc1)N1CCOCC1 ?
E-sel TNF inh: 0; F-actin modifier: -8; HIV Rev-RRE inh: 3; PLK1 PBD inh: 28; FAK blocker: -3; PLK1 inh: 115*; PLK1 confirm: -7; TR-FRET interf: -52

What do the screens show for `COc1ccc(-c2cc(C(=O)N3CCN(c4ccccc4)CC3)c3ccccc3n2)cc1OC`?
E-sel TNF inh: -2; F-actin modifier: 3; HIV Rev-RRE inh: 7; PLK1 PBD inh: -2; FAK blocker: 1; PLK1 inh: -9

How did [O-][N+]12CCN(CC1)c1ccccc12 do in these assays?
E-sel TNF inh: -8; F-actin modifier: -12; HIV Rev-RRE inh: 4; PLK1 PBD inh: -12; FAK blocker: -1; PLK1 inh: 77*; PLK1 confirm: -5; TR-FRET interf: -60

Results for O=C(COC(=O)c1cnc(Cl)c(Cl)c1)Nc1ccc(S(=O)(=O)N2CCCC2)cc1 ?
E-sel TNF inh: 17

Results for O=C1Nc2ccccc2S/C1=C\C(=O)N1CCCC1 ?
E-sel TNF inh: 13

Results for Cc1ccc(O)c(C(=O)c2cc(C#N)c(=O)n(CC3CCCO3)c2)c1 (stereo unspecified) ?
E-sel TNF inh: -21; F-actin modifier: -16; HIV Rev-RRE inh: 6; PLK1 PBD inh: -9; FAK blocker: -1; PLK1 inh: -4

How did O=c1cc(-c2cccs2)oc2ccc(Cl)cc12 do in these assays?
E-sel TNF inh: 7; HIV Rev-RRE inh: 4; PLK1 PBD inh: -9; FAK blocker: 15; PLK1 inh: -2

Results for NS(=O)(=O)c1ccc(Nc2nc(-c3ccc(O)cc3O)cs2)cc1 ?
E-sel TNF inh: -23; F-actin modifier: -21; HIV Rev-RRE inh: 4; PLK1 PBD inh: 17; FAK blocker: 5; PLK1 inh: 72*; PLK1 confirm: inconclusive; TR-FRET interf: -45

What do the screens show for `Cc1cccc(-n2ncc3c(NCCc4ccc(S(N)(=O)=O)cc4)ncnc32)c1`?
HIV Rev-RRE inh: 11; PLK1 PBD inh: -5; FAK blocker: 5; PLK1 inh: 71*; PLK1 confirm: -16; TR-FRET interf: -56
